The values that follow come from ChEMBL document CHEMBL1833924, “HLE-inhibitory alkaloids with a polyketide skeleton from the marine-derived fungus Coniothyrium cereale” (J Nat Prod, 2011).

Series [1] concerns Escherichia coli. Briefly: Antibacterial activity against Escherichia coli assessed as zone of inhibition at 20 ug/disk after 24 hrs by agar diffusion assay. In kind it is functional. The following applies: read-out: DIZ. In short, it runs like this:
(§1)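 Paper discs loaded at 20 μg/disk were placed on agar seeded with each bacterium (Mycobacterium phlei, Staphylococcus aureus or Escherichia coli). Read-out was the diameter of the inhibition zone, recorded in mm.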
Background: In agar diffusion tests the substance spreads into inoculated agar from a disc or well.

Series [2] concerns the target T1, Papain (Carica papaya, UniProt P00784).
T1 sequence (P00784 whole entry): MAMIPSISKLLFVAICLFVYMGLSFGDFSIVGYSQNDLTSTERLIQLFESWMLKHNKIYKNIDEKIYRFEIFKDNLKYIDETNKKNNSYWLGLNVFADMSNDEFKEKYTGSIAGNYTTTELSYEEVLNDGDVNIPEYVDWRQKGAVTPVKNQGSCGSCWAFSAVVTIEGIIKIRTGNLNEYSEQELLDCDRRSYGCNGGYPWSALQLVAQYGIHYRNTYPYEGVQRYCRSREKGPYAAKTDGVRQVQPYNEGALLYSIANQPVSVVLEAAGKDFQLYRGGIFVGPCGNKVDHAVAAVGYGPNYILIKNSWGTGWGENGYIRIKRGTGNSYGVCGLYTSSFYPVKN
In words: Inhibition of Carica papaya papain.

The target of series [3] is T2, Neutrophil elastase (Homo sapiens, UniProt P08246).
T2 sequence (P08246 whole entry): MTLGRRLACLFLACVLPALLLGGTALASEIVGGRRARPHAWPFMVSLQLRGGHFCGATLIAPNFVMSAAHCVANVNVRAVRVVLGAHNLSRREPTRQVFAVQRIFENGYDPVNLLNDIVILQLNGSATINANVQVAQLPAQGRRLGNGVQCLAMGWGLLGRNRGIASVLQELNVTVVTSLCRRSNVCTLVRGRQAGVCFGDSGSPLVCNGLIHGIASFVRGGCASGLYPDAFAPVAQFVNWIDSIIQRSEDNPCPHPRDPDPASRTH
In words: Inhibition of human leukocyte elastase using MeOSuc-Ala-Ala-Pro-Val-para-nitroanilide chromogenic substrate after 10 mins spectrophotometrically. An outline of the steps: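 Human leukocyte elastase enzyme inhibition assay; IC50 (μM) determined and reported as mean ± spread.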

Series [4] can be described thus: Inhibition of bovine Chymotrypsin. Also on record: species or system Bos taurus.
A short description of series [5]: Inhibition of porcine cholesterol esterase. Also on record: species or system Sus scrofa.
The subject of series [6] is Staphylococcus aureus. In words: Antibacterial activity against Staphylococcus aureus assessed as zone of inhibition at 20 ug/disk after 24 hrs by agar diffusion assay. In kind it is functional. The following applies: read-out: DIZ. In short, it runs like this: as §1
Series [7] has as its target Acetylcholinesterase (Electrophorus electricus, UniProt O42275). Briefly: Inhibition of electric eel AChE.
For series [8], the target named is Prothrombin (Homo sapiens, UniProt P00734). In words: Inhibition of human thrombin.
The test system of series [9] is Mycolicibacterium phlei. Briefly: Antibacterial activity against Mycobacterium phlei assessed as zone of inhibition at 20 ug/disk after 24 hrs by agar diffusion assay. The following applies: read-out: DIZ. It counts as functional. An outline of the steps: as §1
The nature of series [10]: Inhibition of bovine trypsin. On the set-up: species or system Bos taurus.
In series [11] the test system is L929. Briefly: Cytotoxicity against mouse L929 cells after 5 days by MTT assay. In kind it is cell-based. The following applies: L929, 120 h. In short, it runs like this: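 MTT viability assay run on mouse fibroblast cells; result expressed as IC50 (μM).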
(In general: Formazan colour is commonly taken as a measure of viable cells.)

Series [12] concerns Mycolicibacterium phlei. In words: Antibacterial activity against Mycobacterium phlei at 20 uL after 24 hrs by agar diffusion assay. It counts as functional, organism-based.
Series [13] relates to Staphylococcus aureus. Briefly: Antibacterial activity against Staphylococcus aureus at 20 uL after 24 hrs by agar diffusion assay. It counts as functional, organism-based.
For series [14], the system named is Escherichia coli. Briefly: Antibacterial activity against Escherichia coli at 20 ug/disk after 24 hrs by agar diffusion assay.
The test system of series [15] is L929. Briefly: Cytotoxicity against mouse L929 cells at 60 uL after 5 days by MTT assay. It counts as cell-based. The following applies: l929, 120 h.

Structures are written as SMILES. Calls of active or inactive are those of the source. The calls are words filed in the database; no cut-off is given here.

Acetylcholinesterase, sequence (O42275 whole entry): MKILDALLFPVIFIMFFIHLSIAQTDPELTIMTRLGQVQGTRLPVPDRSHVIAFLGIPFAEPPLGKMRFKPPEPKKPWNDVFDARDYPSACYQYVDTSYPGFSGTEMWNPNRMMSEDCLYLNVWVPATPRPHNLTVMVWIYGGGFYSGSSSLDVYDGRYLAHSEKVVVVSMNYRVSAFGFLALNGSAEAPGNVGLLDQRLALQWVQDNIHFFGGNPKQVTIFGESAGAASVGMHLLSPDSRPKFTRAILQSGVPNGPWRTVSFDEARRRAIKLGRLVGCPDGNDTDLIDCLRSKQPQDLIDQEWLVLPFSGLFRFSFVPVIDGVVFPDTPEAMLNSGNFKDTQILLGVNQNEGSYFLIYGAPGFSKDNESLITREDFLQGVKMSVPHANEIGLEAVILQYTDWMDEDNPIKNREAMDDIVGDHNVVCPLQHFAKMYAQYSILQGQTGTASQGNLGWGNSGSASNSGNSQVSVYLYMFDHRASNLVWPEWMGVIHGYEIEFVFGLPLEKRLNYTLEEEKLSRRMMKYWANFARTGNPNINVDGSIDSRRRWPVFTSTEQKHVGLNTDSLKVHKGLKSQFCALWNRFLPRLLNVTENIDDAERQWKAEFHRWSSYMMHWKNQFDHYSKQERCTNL

Usually IC50 stands for the point on the concentration scale where inhibition reaches its midpoint. Low readings indicate higher potency, high ones lower potency. As for `Cc1cc(O)cc2c1C1=C(C(=O)C2=O)C(C)(C)[C@H](C)O1`, the results for the zone of inhibition at 20 µg/disc in series [1], in series [6] and in series [9] were 12 mm, 14 mm and 18 mm, respectively. The IC50 in [2] was over 50 µM; in series [3], over 20 µM; in [4] it was over 50 µM; in series [5], over 50 µM; in [7], over 50 µM; in [8] it was over 50 µM. In addition, the IC50 in series [10] is over 50 µM; in [11], 7.5 µM.

Regarding `C[C@@H]1OC2=C(C(=O)C(=N)c3c(O)c(O)cc(C=O)c32)C1(C)C`, the outcome in series [12], in series [13] and in series [14] was inactive. For the same compound, the IC50 in [2] is over 50 µM; in series [3], 3.01 µM; in series [4], over 50 µM; in series [5] it was over 50 µM; in series [7], over 50 µM; in series [8] it was over 50 µM. For the same compound, in [10], the IC50 was over 50 µM. In addition, the Activity result in series [15] is given as “Non-toxic”.

As to `Cc1cc(O)c2c3c(c(O)c4c(c13)O[C@@H](C)C4(C)C)NC2=O`, the result in [12], in series [13] and in series [14] was inactive. For the same compound, the IC50 in series [2] was over 50 µM; in [3], 9.28 µM; in series [4], over 50 µM; in series [5], over 50 µM; in [7] it was over 50 µM; in series [8], over 50 µM. Further, the 50% inhibitory concentration (IC50) in [10] is over 50 µM. Further, the Activity result in series [15] is given as “Non-toxic”.
